Assay outcomes as filed in PubChem BioAssay.
Shown are actives, neighbours in structure and some others; about 1.4% of the full set was active somewhere.
Myeloid diff MLP = promotes myeloid progenitor differentiation. ER-HoxA9 myeloid progenitors, lysozyme-GFP differentiation, flow cytometry. calls only at 10 µM. 360,000 compounds, 1% hits. AID 624256;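 active = normalized GFP-positive differentiation at or above the plate's own cutoff, the solvent-only control mean plus 3 SD; inconclusive = no clear call, values can overlap the other calls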;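 also: cells exposed to compound for four days before flow analysis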
Casp6 inh = blocks human caspase-6 cleavage activity | purified caspase-6, Z-VEID-R110 cleavage fluorescence | inhibition, % at 12.5 µM | 350,000 compounds, 0.53% hits | AID 686996;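 active = mean inhibition across replicates at least about 35%, with every replicate also reaching that limit, limit read from the data; inconclusive = only one of the two criteria met; inactive = neither criterion met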;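 also: 0% = median of neutral control wells and 100% = no fluorescence left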
Target sequence (P55212 24-179 limits assumed): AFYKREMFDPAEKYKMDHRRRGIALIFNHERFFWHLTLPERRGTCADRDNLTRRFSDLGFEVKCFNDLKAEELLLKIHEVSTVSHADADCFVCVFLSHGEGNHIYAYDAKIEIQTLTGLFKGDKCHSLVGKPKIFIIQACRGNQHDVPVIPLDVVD
Target sequence (P55212 194-293 limits assumed): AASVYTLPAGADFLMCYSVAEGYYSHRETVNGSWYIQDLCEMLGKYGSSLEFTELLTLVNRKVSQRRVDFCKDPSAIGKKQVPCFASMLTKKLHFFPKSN
T cell modulator = T cell immune modulation candidate; 330,000 compounds, 0.068% hits; response (vesicle binding), % at 7 µM; 2C CD8+ T cell-vesicle binding, flow cytometry; hits give low values;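 active = response, share of CD8 T cells binding vesicles, and their 90th percentile fluorescence all below set limits, cut at about 80% in these data, passing the limit was not always enough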;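 also: values below 100% mean blocked vesicle binding to the CD8+ T cells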
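Material: murine 2C transgenic CD8+ T lymphocytes / Also added: QL9-peptide-loaded Drosophila micro-vesicles bearing Ld, ICAM-1 and B7-1 / Schedule: binding step 1.5 h, 37 °C, antibody labelling 20 min, ice / Signal: flow cytometry, PE anti-B7-1 (FL2) versus Alexa647 anti-CD8 (FL8), PFA-fixed / Evaluation: percent CD8+ FL2 mean versus row control / Benchmarks: naked versus QL9-loaded vesicles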
Vif inh = inhibitors of HIV Vif | HEK293T cells, Vif self-association by quenched fluorescence, imaging, 24 h | inhibition, % at 7.49 µM | 340,000 compounds, 0.35% hits | AID 602346; in the data active = inhibition above about 50%, passing the limit was not always enough; inconclusive = no clear call, values can overlap the other calls; inactive = below about 31%
* hit, by the source's call; i = inactive; ? = inconclusive; . = not tested or not shown; + = active, no number.

SMILES	Myeloid diff MLP	Casp6 inh	T cell modulator	Vif inh
CCC(=O)N1[C@H](CO)[C@@H](c2ccccc2)C12CN(Cc1cc(F)ccc1F)C2	.	2	.	.
Cc1noc(C)c1S(=O)(=O)Nc1ccc2c(c1)C(=O)N([C@@H](C)CO)C[C@H](C)[C@@H](CN(C)C(=O)Nc1ccc(C(F)(F)F)cc1)OCCCC[C@H](C)O2	.	-1	.	.
c1ccc(Cc2cc[n+](Cc3ccccn3)cc2)cc1	+	-4	802	-4
Cc1c(O)ccc(/C(Cc2ccc3ccccc3n2)=N\N)c1O	+	1	103	5
COc1ccccc1-c1ccc([C@H]2[C@@H](CO)N3CCCCN(C(=O)NC4CCCC4)C[C@H]23)cc1	.	-3	.	.
N#Cc1ccc[n+](CC(=O)c2ccc(Cl)cc2)c1	+	4	300	-2
CO[C@@H]1CN(C)C(=O)c2ccc(NS(=O)(=O)c3ccc(-c4ccccc4)cc3)cc2OC[C@@H](C)NC[C@@H]1C	.	-3	.	.
O=C(COC(=O)c1ccccc1Br)NC1CCCC1	+	0	416	80*
COc1ccc(S(=O)(=O)N2CC[C@@H]3[C@H]2c2cc(-c4ccc(C#N)cc4)ccc2N[C@@H]3CO)cc1	.	0	.	.
N#CC(C#N)=C(N)/C(C#N)=C/c1cc(O)c(O)c(O)c1	i	41*	585	-2
CCN(CC)c1nc(N)c2c(N)nc(OC)cc2c1C#N	i	51*	411	3
O=C(Nc1ccccc1F)N1[C@@H]2CNC[C@H]1C2c1ccc(-c2cccnc2)cc1 (some centres not stated)	.	-2	.	.
O=C([C@H]1[C@H](CO)[C@H]2Cn3c(cccc3=O)[C@H]2N1Cc1cc(F)ccc1F)N1CCOCC1	.	37*	.	.
Cc1ccc2nc(N3C(=O)C(O)=C(C(=O)c4ccc(C)o4)C3c3ccc(O)cc3)sc2c1 (configuration not stated)	+	29	263	9
C[C@H](CO)N1C[C@H](C)[C@@H](CN(C)Cc2ccc(C(=O)Nc3ccccc3N)cc2)Oc2ccc(NC(=O)c3ccncc3)cc2C1=O	.	-3	.	.
CCCCC(=O)N/N=C/c1ccc(-c2ccc([N+](=O)[O-])cc2)o1	i	0	299	-14
Cc1ccc(C)c(S(=O)(=O)N2CCN(C(=O)C3CCN(c4ncnc5sc(C)c(C)c45)CC3)CC2)c1	+	-1	218	.
C[C@@H]1CN([C@H](C)CO)C(=O)c2cc(C#CC3(O)CCCC3)cnc2O[C@@H]1CN(C)C(=O)C1CCOCC1	.	-3	.	.
CCc1ccc([C@@H]2CC=C(C(=O)O)[C@H](c3ccc(C(C)(C)C)cc3)N2S(=O)(=O)c2ccc(C)cc2)cc1	i	45*	184	.
CCCCCCCCCc1conc1C(=O)/C=C/c1ccco1	i	67*	.	.
Nc1nc(NCC2CCCO2)nc(Nc2cccc(Cl)c2)c1[N+](=O)[O-] (configuration not stated)	i	-1	i	-1
O=[N+]([O-])c1cccc2cn[nH]c12	+	3	564	-6
O=C(C[C@@H]1CC[C@@H]2[C@H](COC[C@@H](O)CN2C(=O)Nc2cccc(F)c2)O1)NCc1ccccc1Cl	.	10	.	.
N#Cc1c(/N=C/c2ccc(-c3ccc(C(=O)O)c(Cl)c3)o2)sc2c1CCCC2	i	28	129	-4
Cc1ccc(-c2cc(-c3ccc(Cl)cc3)c(C#N)c(N)n2)o1	i	.	374	-6
SMILES	Myeloid diff MLP	Casp6 inh	T cell modulator	Vif inh
COC(=O)Cc1[nH]nc2c1C1(C(=O)N(Cc3ccccc3)c3ccccc31)C(C#N)=C(N)O2 (configuration not stated)	?	.	478	7
COCC(=O)N1CC2(CN(Cc3cccnc3)C2)c2c(n(C)c3cc(OC)ccc23)[C@H]1CO	.	-5	.	.
COC(=O)Cn1c(=O)c(=O)n(CC(=O)OC)c2ccccc21	i	0	i	3
CC1=NN(c2ccccc2)C(=O)/C1=C\C=C\c1ccccc1	i	-5	819	10
CCOc1ccc2c(c1)C(NC(C)=O)C(=O)N2CCN1CCOCC1 (configuration not stated)	i	55*	152	-3
COc1ccc(-n2c(C)cc(C=O)c2C)cc1Cl	i	.	217	1
Nc1ccc(-n2cnc3cc([N+](=O)[O-])ccc32)cc1	+	.	231	-2
CCO[C@@H]1OC(C(=O)Nc2ccccc2)=C[C@H](c2cn(C(C)=O)c3ccccc23)[C@H]1CCCO	.	-1	.	.
CCOc1ccc(NC(=O)/C(C#N)=C/c2ccc(N3CCCC3)c(C)c2)cc1	+	.	758	?
COc1ccc(C2C(C(=O)c3ccco3)=C(O)C(=O)N2c2nnc(C)s2)cc1 (configuration not stated)	i	-4	379	2
O=C(c1ccco1)N(CCC(c1ccccc1)c1ccco1)Cc1ccc(F)cc1 (configuration not stated)	+	5	198	8
COc1ccc(NC(=O)N(C)C[C@@H]2Oc3ncc(C#Cc4ccc(F)cc4)cc3C(=O)N([C@H](C)CO)C[C@@H]2C)cc1	.	0	.	.
C[C@@H]1CN([C@@H](C)CO)C(=O)c2c(c3ccccc3n2C)-c2ccccc2CO[C@@H]1CN(C)C(=O)c1cc(Cl)cc(Cl)c1	.	-1	.	.
O=C1CCN(Cc2ccc(O)cc2)CCN1[C@H](CO)Cc1ccccc1	i	0	554	54*
CC(=O)c1ccc(OCC(O)CN(C)CCOc2ccc(Br)cc2)cc1 (configuration not stated)	+	1	419	-4
CC(C)NC(=O)Nc1ccc2c(c1)C(=O)N([C@H](C)CO)C[C@@H](C)[C@H](CN(C)Cc1ccc(Cl)c(Cl)c1)OCCCC[C@H](C)O2	.	3	.	.
CC1(C)CCN2CCC(C)(C)c3c(O)ccc1c32	+	0	180	.
CC(C)NC(=O)NCC[C@@H]1CC[C@@H](NC(=O)CN(C)C)[C@@H](CO)O1	.	-156	.	.
Cc1cc(C)n(CC(C)NCc2cn[nH]c2-c2ccc(C)c(C)c2)n1 (configuration not stated)	+	-4	210	-2
CC(=O)c1sc2nc(-c3cccs3)cc(C(F)(F)F)c2c1N	+	.	214	-57
CCOC(=O)C1=C(O)/C(=C/c2ccc(OCC(=O)O)c(OCC)c2)SC1=Nc1ccc(OC)cc1	i	35*	341	-7
Cc1ccc(-c2nc(NC(=O)CSc3cc(C)c4ccccc4n3)ns2)cc1	i	-2	145	20
CC(C)N1CC=C2C(C#N)=C(N)C(C#N)(C#N)C(c3ccccc3)C2C1 (configuration not stated)	i	.	805	i
CCCn1c(SCC(=O)c2c[nH]c3ccccc23)nnc1-c1ccncc1	+	.	0	-11
COc1ccc2c3c([nH]c2c1)[C@H](CO)N(C(=O)Nc1ccc(F)cc1)CC31CCN(Cc2cc(F)ccc2F)CC1	.	3	.	.
O=C(CSc1ccc(-c2nc3ccccc3[nH]2)cn1)Nc1ccc2c(c1)OCCO2	i	.	408	55*
COc1cccc(CN2CC3(CN(C(C)=O)C3)c3c(n(C)c4cc(OC)ccc34)[C@@H]2CO)c1	.	7	.	.
C/C(=N/NC(=O)CNc1ccc(C)cc1)c1ccc(Cl)cc1	i	.	254	5
N#C/C(=C/c1cccn1-c1cccc(C(=O)O)c1)c1ccc(Cl)cc1	+	84*	961	.
Cc1ccc(C(=O)NNC(=O)CCC(=O)NCc2ccccc2)cc1Br	+	2	128	-3
